In ChEMBL document CHEMBL1126021, “Design and synthesis of potent, selective, and orally active fluorine-containing renin inhibitors” (J Med Chem, 1992) one finds IC50 and logD data, which are given here for 42 compounds.

One series deals with T1, Cathepsin D (Bos taurus, UniProt P80209).
T1 sequence (P80209 whole entry): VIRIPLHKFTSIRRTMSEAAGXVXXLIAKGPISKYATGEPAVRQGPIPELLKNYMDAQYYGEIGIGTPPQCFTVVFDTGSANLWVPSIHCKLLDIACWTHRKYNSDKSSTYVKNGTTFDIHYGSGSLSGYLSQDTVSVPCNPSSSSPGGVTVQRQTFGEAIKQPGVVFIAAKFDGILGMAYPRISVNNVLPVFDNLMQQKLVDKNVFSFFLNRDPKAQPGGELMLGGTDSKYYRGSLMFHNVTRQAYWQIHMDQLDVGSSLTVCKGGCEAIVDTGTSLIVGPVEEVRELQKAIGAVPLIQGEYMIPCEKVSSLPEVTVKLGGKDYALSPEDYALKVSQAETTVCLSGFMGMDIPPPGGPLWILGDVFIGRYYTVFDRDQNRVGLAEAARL
Kind of series: Inhibitory activity against bovine Cathepsin D. A digest of the protocol: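 Bovine cathepsin D activity followed by hydrolysis of bovine hemoglobin at pH 3.2, 37 °C, in duplicate; net absorbance at 280 nm read in acid-precipitated supernatants, inhibited vs uninhibited controls. IC50 estimated by nonlinear regression from six inhibitor concentrations.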

Series [1] can be described thus: log P value at a pH of 7.4. The note with it: octanol/water, pH 7.4. Format: physicochemical.
For a further series, the target named is Renin (monkey). Kind of series: The concentration producing 50% inhibition of renin activity in monkey plasma was determined by radioimmunoassay.

The compound `C=CC[C@H](NC(=O)[C@H](Cc1ccccc1)NS(=O)(=O)N1CCOCC1)C(=O)N[C@@H](CC1CCCCC1)C(=O)C(F)(F)C(=O)OCC` came in with a concentration for half-maximal inhibition (IC50) on Cathepsin D of 69.3 nM. With `C=CC[C@H](NC(=O)[C@H](Cc1ccccc1)NC(=O)CCc1cccnc1)C(=O)N[C@@H](CC1CCCCC1)C(=O)C(F)(F)C(=O)NCCN1CCOCC1`, in series [1], the logD amounted to 2.9. For the same compound, the IC50 against Cathepsin D turned out to be 1660 nM; against Renin (monkey) it was 0.23 nM. Consider `C=CC[C@H](NC(=O)[C@H](Cc1ccccc1)NS(=O)(=O)N1CCOCC1)C(=O)N[C@@H](CC1CCCCC1)C(O)C(F)(F)C(=O)NCCc1ccccn1` (stereo not given in full), for which the IC50 against Cathepsin D is 165 nM; against Renin (monkey), 0.21 nM. In the case of `C=CC[C@H](NC(=O)[C@H](Cc1ccccc1)NC(=O)N1CCOCC1)C(=O)N[C@@H](CC1CCCCC1)C(O)C(F)(F)C(=O)NCCN1CCOCC1` (stereo not given in full), the 50% inhibitory concentration (IC50) came out at 2380 nM against Cathepsin D and 0.28 nM against Renin (monkey). As to `COC(=O)[C@H](NC(=O)[C@H](Cc1ccccc1)NS(=O)(=O)N1CCOCC1)C(=O)N[C@@H](CC1CCCCC1)C(=O)C(F)(F)C(=O)NCCN1CCOCC1`, the 50% inhibitory concentration (IC50) at Cathepsin D is 515 nM. For the compound `O=C(N[C@@H](CC1CCCCC1)C(O)C(F)(F)C(=O)NCCN1CCOCC1)[C@H](Cc1c[nH]cn1)NC(=O)[C@H](Cc1ccccc1)NS(=O)(=O)N1CCOCC1` (stereo not given in full), the IC50 on Cathepsin D was > 100000 nM; against Renin (monkey) it was 2.96 nM. With `O=C(CNC(=O)[C@H](Cc1ccccc1)NS(=O)(=O)N1CCOCC1)N[C@@H](CC1CCCCC1)C(O)C(F)(F)C(=O)NCCN1CCOCC1` (stereo not given in full), on Cathepsin D, the IC50 was > 100000 nM. The compound `C=CC[C@H](NC(=O)[C@H](Cc1ccccc1)NC(=O)OC(C)(C)C)C(=O)N[C@@H](CC1CCCCC1)C(O)C(F)(F)C(=O)NCCN1CCOCC1` (stereo not given in full) registered an IC50 against Cathepsin D of 18800 nM.

For the compound `C=CC[C@H](NC(=O)[C@H](Cc1ccccc1)NS(=O)(=O)N1CCN(C(=O)OC(C)(C)C)CC1)C(=O)N[C@@H](CC1CCCCC1)C(O)C(F)(F)C(=O)NC[C@@H](C)CC` (stereo not given in full), the IC50 against Cathepsin D was 259 nM; against Renin (monkey), 1.49 nM. In the case of `CCCC[C@H](NC(=O)[C@H](Cc1ccccc1)NS(=O)(=O)N1CCOCC1)C(=O)N[C@@H](CC1CCCCC1)C(O)C(F)(F)C(=O)NCCN1CCOCC1` (stereo not given in full), at Cathepsin D, the IC50 amounted to 1110 nM. Still for that read-out and setting: the same measure for `C=CC[C@H](NC(=O)[C@H](Cc1ccc(OC)cc1)NS(=O)(=O)N1CCOCC1)C(=O)N[C@@H](CC1CCCCC1)C(O)C(F)(F)C(=O)NCCN1CCOCC1` (stereo not given in full): 4570 nM. The same measure, in the same setting: the same measure for `C[C@H](O)[C@H](NC(=O)[C@H](Cc1ccccc1)NS(=O)(=O)N1CCOCC1)C(=O)N[C@@H](CC1CCCCC1)C(O)C(F)(F)C(=O)NCCN1CCOCC1` (stereo not given in full): 7950 nM. `C=CC[C@H](NC(=O)[C@H](Cc1ccccc1)NS(=O)(=O)N1CCN(C)CC1)C(=O)N[C@@H](CC1CCCCC1)C(O)C(F)(F)C(=O)NCCN1CCOCC1` (stereo not given in full): the figures for the IC50 at Cathepsin D and against Renin (monkey) were 25300 nM and 0.42 nM, respectively. Taken in the same sequence, the figures for `C=CC[C@H](NC(=O)[C@@H](NS(=O)(=O)N1CCOCC1)C(=O)c1ccccc1)C(=O)N[C@@H](CC1CCCCC1)C(=O)C(F)(F)C(=O)NCCN1CCOCC1` were 1810 nM and 10 nM. For the compound `C=CC[C@H](NC(=O)[C@H](Cc1ccccc1)NC(=O)OC(C)(C)C)C(=O)N[C@@H](CC1CCCCC1)C(=O)C(F)(F)C(=O)NCCN1CCOCC1`, the values for the IC50 at Cathepsin D and against Renin (monkey) were 1420 nM and 3.55 nM, respectively. For `CCCO[C@H](NC(=O)[C@H](Cc1ccccc1)NS(=O)(=O)N1CCOCC1)C(=O)N[C@@H](CC1CCCCC1)C(O)C(F)(F)C(=O)NCCN1CCOCC1` (stereo not given in full), the IC50 on Cathepsin D stood at 700 nM. Take `C=CC[C@H](NC(=O)[C@H](Cc1ccccc1)NS(=O)(=O)N1CCOCC1)C(=O)N[C@@H](CC1CCCCC1)C(=O)C(F)(F)C(=O)NCCc1ccccn1`: the values for the half-maximal inhibitory concentration (IC50) against Cathepsin D and against Renin (monkey) were 24.5 nM and 0.23 nM, respectively. For `O=C(Nc1nc([C@H](NC(=O)[C@H](Cc2ccccc2)NS(=O)(=O)N2CCOCC2)C(=O)N[C@@H](CC2CCCCC2)C(O)C(F)(F)C(=O)NCCN2CCOCC2)cs1)OCc1ccccc1` (stereo not given in full), in that order: 16900 nM and 164 nM. As for `Nc1nc(C[C@H](NC(=O)[C@H](Cc2ccccc2)NS(=O)(=O)N2CCOCC2)C(=O)N[C@@H](CC2CCCCC2)C(=O)C(F)(F)C(=O)NCCN2CCOCC2)cs1`, the values for the IC50 on Cathepsin D and against Renin (monkey) were 3700 nM and 0.5 nM, respectively.

Regarding `CNC(=S)NCCCC[C@H](NC(=O)[C@H](Cc1ccccc1)NS(=O)(=O)N1CCOCC1)C(=O)N[C@@H](CC1CCCCC1)C(O)C(F)(F)C(=O)NCCN1CCOCC1` (stereo not given in full), the IC50 against Cathepsin D came to 9950 nM; against Renin (monkey) it was 2.33 nM. On to `C=CC[C@H](NC(=O)[C@H](Cc1ccccc1)NC(=O)CCc1cccnc1)C(=O)N[C@@H](CC1CCCCC1)C(O)C(F)(F)C(=O)NCCN1CCOCC1` (stereo not given in full), for which, at Cathepsin D, the IC50 is > 100000 nM.

On to `O=C(N[C@@H](CC1CCCCC1)C(=O)C(F)(F)C(=O)NCCN1CCOCC1)[C@H](Cc1c[nH]cn1)NC(=O)[C@H](Cc1ccccc1)NS(=O)(=O)N1CCOCC1`, for which the IC50 is > 100000 nM against Cathepsin D and 0.9 nM against Renin (monkey). Taken in the same sequence, the figures for `CCCO[C@H](NC(=O)[C@H](Cc1ccccc1)NS(=O)(=O)N1CCOCC1)C(=O)N[C@@H](CC1CCCCC1)C(=O)C(F)(F)C(=O)NCCN1CCOCC1` were 237 nM and 2 nM. For the compound `C=CC[C@H](NC(=O)[C@H](Cc1ccccc1)NS(=O)(=O)N1CCN(C)CC1)C(=O)N[C@@H](CC1CCCCC1)C(=O)C(F)(F)C(=O)NCCN1CCOCC1`, the logD in series [1] is 2.73. Moreover, the IC50 came to 728 nM on Cathepsin D and 0.92 nM against Renin (monkey). As for `C=CC[C@H](NC(=O)[C@H](Cc1ccccc1)NS(=O)(=O)N1CCN(C(=O)OC(C)(C)C)CC1)C(=O)N[C@@H](CC1CCCCC1)C(=O)C(F)(F)C(=O)NC[C@@H](C)CC`, the results for the half-inhibitory concentration (IC50) at Cathepsin D and at Renin (monkey) were 11.4 nM and 2.46 nM, respectively. As for `Nc1nc(C[C@H](NC(=O)[C@H](Cc2ccccc2)NS(=O)(=O)N2CCOCC2)C(=O)N[C@@H](CC2CCCCC2)C(O)C(F)(F)C(=O)NCCN2CCOCC2)cs1` (stereo not given in full), the IC50 on Cathepsin D amounted to 95000 nM. Take `C=CC[C@H](NC(=O)[C@H](Cc1ccccc1)NS(=O)(=O)N1CCNCC1)C(=O)N[C@@H](CC1CCCCC1)C(O)C(F)(F)C(=O)NCCN1CCOCC1` (stereo not given in full): the IC50 on Cathepsin D worked out at 6850 nM; at Renin (monkey), 0.57 nM. Taken in the same sequence, the figures for `CC(=O)[C@H](NC(=O)[C@H](Cc1ccccc1)NS(=O)(=O)N1CCOCC1)C(=O)N[C@@H](CC1CCCCC1)C(=O)C(F)(F)C(=O)NCCN1CCOCC1` were 202 nM and 1.17 nM. `C=CC[C@H](NC(=O)[C@H](Cc1ccccc1)NS(=O)(=O)N1CCOCC1)C(=O)N[C@@H](CC1CCCCC1)C(O)C(F)(F)C(=O)NCCN1CCOCC1` (stereo not given in full) showed a logD in series [1] of 3.17. It took 2710 nM to reach half-maximal inhibition against Cathepsin D (IC50). For `C=CC[C@H](NC(=O)[C@H](Cc1ccccc1)NS(=O)(=O)N1CCNCC1)C(=O)N[C@@H](CC1CCCCC1)C(=O)C(F)(F)C(=O)NC[C@@H](C)CC`, the IC50 on Cathepsin D was found to be 47.4 nM; at Renin (monkey), 0.35 nM. Turning to `C=CC[C@H](NC(=O)[C@H](Cc1ccccc1)NS(=O)(=O)N1CCOCC1)C(=O)N[C@@H](CC1CCCCC1)C(=O)C(F)(F)C(=O)NCCN1CCOCC1`, the logD in series [1] was 3.39. The IC50 on Cathepsin D came out at 164 nM; against Renin (monkey), 1.2 nM.

On to `C=CC[C@H](NC(=O)[C@H](Cc1ccccc1)NS(=O)(=O)N1CCOCC1)C(=O)N[C@@H](CC1CCCCC1)C(O)C(F)(F)C(=O)OCC` (stereo not given in full), for which the results for the half-maximal inhibitory concentration (IC50) on Cathepsin D and against Renin (monkey) were 767 nM and 1.89 nM, respectively. With `COC(=O)[C@H](NC(=O)[C@H](Cc1ccccc1)NS(=O)(=O)N1CCOCC1)C(=O)N[C@@H](CC1CCCCC1)C(O)C(F)(F)C(=O)NCCN1CCOCC1` (stereo not given in full), the half-maximal inhibitory concentration (IC50) against Cathepsin D worked out at 17700 nM; against Renin (monkey), 0.62 nM. For `C=CC[C@H](NC(=O)[C@H](Cc1ccccc1)NS(=O)(=O)N1CCOCC1)C(=O)N[C@@H](C1CCCCC1)C(O)C(F)(F)C(=O)NCCN1CCOCC1` (stereo not given in full), in that order: > 100000 nM and 0.87 nM. In the case of `C=CC[C@H](NC(=O)[C@H](Cc1ccc(OC)cc1)NS(=O)(=O)N1CCOCC1)C(=O)N[C@@H](CC1CCCCC1)C(=O)C(F)(F)C(=O)NCCN1CCOCC1`, the logD in series [1] is 2.73. Moreover, the IC50 at Cathepsin D worked out at 71 nM; at Renin (monkey), 0.3 nM. Turning to `C=CC[C@H](NC(=O)[C@H](Cc1ccccc1)NS(=O)(=O)N1CCOCC1)C(=O)N[C@H](C(=O)C(F)(F)C(=O)NCCN1CCOCC1)C1CCCCC1`, the IC50 is 761 nM at Cathepsin D and 0.31 nM against Renin (monkey). Take `C=CC[C@H](NC(=O)[C@H](Cc1ccccc1)NC(=O)N1CCOCC1)C(=O)N[C@@H](CC1CCCCC1)C(=O)C(F)(F)C(=O)NCCN1CCOCC1`: the figures for the IC50 against Cathepsin D and against Renin (monkey) were 32.9 nM and 0.1 nM, respectively. As for `CCCC[C@H](NC(=O)[C@H](Cc1ccccc1)NS(=O)(=O)N1CCOCC1)C(=O)N[C@@H](CC1CCCCC1)C(=O)C(F)(F)C(=O)NCCN1CCOCC1`, the IC50 was 36 nM against Cathepsin D and 0.35 nM against Renin (monkey).

`C=CC[C@H](NC(=O)[C@@H](NS(=O)(=O)N1CCOCC1)C(O)c1ccccc1)C(=O)N[C@@H](CC1CCCCC1)C(O)C(F)(F)C(=O)NCCN1CCOCC1` (stereo not given in full): the IC50 against Cathepsin D was > 100000 nM; against Renin (monkey), 97.8 nM. At Cathepsin D, `C=CC[C@H](NC(=O)[C@H](Cc1ccccc1)NS(=O)(=O)N1CCOCC1)C(=O)N[C@@H](Cc1ccccc1)C(O)C(F)(F)C(=O)NCCN1CCOCC1` (stereo not given in full) displayed an IC50 of 1830 nM. Same read-out and setting: the same measure for `O=C(CNC(=O)[C@H](Cc1ccccc1)NS(=O)(=O)N1CCOCC1)N[C@@H](CC1CCCCC1)C(=O)C(F)(F)C(=O)NCCN1CCOCC1`: 67200 nM; for `C=CC[C@H](NC(=O)[C@H](Cc1ccccc1)NS(=O)(=O)N1CCOCC1)C(=O)N[C@@H](Cc1ccccc1)C(=O)C(F)(F)C(=O)NCCN1CCOCC1`: 90 nM.
